Laboratory results from ChEMBL document CHEMBL1132183 (J Med Chem, 1999).

Legend:
[1] = target: T1, Alpha-1B adrenergic receptor (Homo sapiens, UniProt P35368); test: Displacement of [3H]prazosin from human cloned Alpha-1B adrenergic receptor
T1 sequence (P35368 whole entry): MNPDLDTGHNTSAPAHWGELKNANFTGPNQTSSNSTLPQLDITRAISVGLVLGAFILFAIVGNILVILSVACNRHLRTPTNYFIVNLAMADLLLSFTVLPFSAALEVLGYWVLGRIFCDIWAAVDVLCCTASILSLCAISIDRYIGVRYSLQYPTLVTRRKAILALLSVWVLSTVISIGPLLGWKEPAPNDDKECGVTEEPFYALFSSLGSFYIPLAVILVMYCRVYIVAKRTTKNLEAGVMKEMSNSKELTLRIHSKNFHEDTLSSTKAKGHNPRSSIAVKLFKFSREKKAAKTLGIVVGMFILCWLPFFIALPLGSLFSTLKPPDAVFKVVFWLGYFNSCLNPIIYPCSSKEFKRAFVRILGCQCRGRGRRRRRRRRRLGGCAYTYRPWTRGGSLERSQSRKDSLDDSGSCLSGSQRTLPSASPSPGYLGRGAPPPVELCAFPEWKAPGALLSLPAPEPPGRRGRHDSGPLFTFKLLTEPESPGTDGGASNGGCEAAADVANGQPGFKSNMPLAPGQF
How it was run: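 CHO cells stably transfected with each human α1 subtype; 30 μg membrane protein in 50 mM Tris-HCl pH 7.4 with 0.1–0.4 nM [3H]prazosin, 30 min at 25 °C. Competitors 1 pM–10 μM. Nonspecific binding defined with 10 μM phentolamine. Filtration, scintillation counting. Ki by Cheng–Prusoff; 2–3 experiments in triplicate.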

[2] = target: Serotonin 2 (5-HT2) receptor (Rattus norvegicus, UniProt P30994+P08909+P14842); test: Displacement of [3H]ketanserin from rat brain 5-hydroxytryptamine 2 receptor
How it was run: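 Rat cerebral cortex membranes (male Sprague–Dawley) in Tris-HCl pH 7.4 with 10 μM pargiline and 0.1% ascorbic acid were incubated 20 min at 37 °C with 0.7–1.3 nM [3H]ketanserin (5-HT2A). Nonspecific binding was defined by 2 μM ketanserin. Bound label was counted after filtration, and Ki was derived by Cheng–Prusoff.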

[3] = target: T2, Adrenergic receptor alpha-2 (Rattus norvegicus, UniProt P22086+P19328+P22909); test: Displacement of [3H]rauwolscine from rat brain Alpha-2 adrenergic receptor
T2 sequence (P22086 whole entry): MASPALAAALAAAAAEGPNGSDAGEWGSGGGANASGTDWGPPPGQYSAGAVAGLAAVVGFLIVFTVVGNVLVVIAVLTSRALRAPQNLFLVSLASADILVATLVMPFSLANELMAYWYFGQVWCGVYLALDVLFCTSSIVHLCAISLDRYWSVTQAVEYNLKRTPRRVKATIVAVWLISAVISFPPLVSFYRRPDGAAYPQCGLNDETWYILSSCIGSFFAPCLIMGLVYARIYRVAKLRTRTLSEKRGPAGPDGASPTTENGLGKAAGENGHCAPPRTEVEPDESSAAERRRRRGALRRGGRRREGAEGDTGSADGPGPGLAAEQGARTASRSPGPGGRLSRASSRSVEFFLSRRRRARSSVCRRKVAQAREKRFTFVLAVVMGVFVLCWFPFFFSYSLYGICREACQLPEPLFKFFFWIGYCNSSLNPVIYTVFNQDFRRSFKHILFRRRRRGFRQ
T2 sequence (P19328 whole entry): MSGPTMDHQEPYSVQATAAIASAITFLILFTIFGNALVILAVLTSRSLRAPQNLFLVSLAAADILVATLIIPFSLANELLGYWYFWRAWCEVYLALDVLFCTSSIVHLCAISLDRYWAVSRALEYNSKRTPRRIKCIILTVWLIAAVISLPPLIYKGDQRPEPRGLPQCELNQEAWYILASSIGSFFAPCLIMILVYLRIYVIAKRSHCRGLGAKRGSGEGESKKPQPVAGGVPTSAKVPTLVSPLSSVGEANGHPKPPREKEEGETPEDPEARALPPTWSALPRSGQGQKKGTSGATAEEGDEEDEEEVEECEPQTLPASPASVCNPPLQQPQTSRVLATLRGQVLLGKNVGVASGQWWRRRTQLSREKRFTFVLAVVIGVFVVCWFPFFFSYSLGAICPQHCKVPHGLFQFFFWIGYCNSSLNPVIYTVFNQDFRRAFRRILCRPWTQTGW
T2 sequence (P22909 whole entry): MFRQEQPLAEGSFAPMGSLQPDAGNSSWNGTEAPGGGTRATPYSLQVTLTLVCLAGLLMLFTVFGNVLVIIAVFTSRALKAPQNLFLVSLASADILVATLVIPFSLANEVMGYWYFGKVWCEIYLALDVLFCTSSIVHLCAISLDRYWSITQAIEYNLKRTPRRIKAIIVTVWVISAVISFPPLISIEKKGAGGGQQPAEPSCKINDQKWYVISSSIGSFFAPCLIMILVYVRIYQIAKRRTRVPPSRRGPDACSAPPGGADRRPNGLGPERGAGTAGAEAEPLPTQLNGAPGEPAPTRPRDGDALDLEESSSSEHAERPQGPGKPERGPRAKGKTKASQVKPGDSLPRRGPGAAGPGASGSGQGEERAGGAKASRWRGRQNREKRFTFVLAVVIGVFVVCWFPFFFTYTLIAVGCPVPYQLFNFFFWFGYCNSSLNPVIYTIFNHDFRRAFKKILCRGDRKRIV
How it was run: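 Rat cerebral cortex membranes (male Sprague–Dawley) were washed in Tris-HCl pH 7.4 and resuspended with 10 μM pargiline and 0.1% ascorbic acid. They were incubated 30 min at 25 °C with 0.5–1.5 nM [3H]rauwolscine. Nonspecific binding was taken with 10 μM phentolamine. Filtration and scintillation counting followed, and Ki was obtained by Cheng–Prusoff.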

D(2) dopamine receptor = D(2) dopamine receptor (Rattus norvegicus, UniProt P61169); test: Displacement of [3H]spiperone from rat brain Dopamine receptor D2
How it was run: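 Striata from male Sprague–Dawley rats homogenized in Tris-HCl pH 7.4. Buffer held 10 μM pargiline, 0.1% ascorbic acid, 120 mM NaCl, 5 mM KCl, 2 mM CaCl2, 1 mM MgCl2. Incubated with 0.2–0.6 nM [3H]spiperone for 15 min at 37 °C. Nonspecific binding defined with 1 μM (+)-butaclamol. Filtration, scintillation counting. Ki by Cheng–Prusoff.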

[4] = target: T3, 5-hydroxytryptamine receptor 1A (Homo sapiens) (UniProt P08908); settings: HeLa
T3 sequence (whole entry): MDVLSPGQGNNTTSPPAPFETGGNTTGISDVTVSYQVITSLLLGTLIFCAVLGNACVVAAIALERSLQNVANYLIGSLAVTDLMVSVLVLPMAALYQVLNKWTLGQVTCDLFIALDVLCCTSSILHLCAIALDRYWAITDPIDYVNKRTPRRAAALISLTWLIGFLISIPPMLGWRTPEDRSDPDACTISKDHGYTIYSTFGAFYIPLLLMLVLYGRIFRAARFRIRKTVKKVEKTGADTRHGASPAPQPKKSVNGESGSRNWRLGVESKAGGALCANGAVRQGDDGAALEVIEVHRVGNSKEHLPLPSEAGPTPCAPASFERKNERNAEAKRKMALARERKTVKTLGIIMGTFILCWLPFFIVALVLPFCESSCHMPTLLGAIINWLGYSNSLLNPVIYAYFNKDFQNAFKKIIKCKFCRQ

[5] = target: T3, 5-hydroxytryptamine receptor 1A (Homo sapiens); settings: HeLa; remark: listed apart in the source
[6] = target: T4, Alpha-1B adrenergic receptor (Rattus norvegicus) (UniProt P15823); test: Antagonism of Alpha-1B adrenergic receptor subtype (-)-phenylephrine-induced contraction of rat spleen; type: functional, tissue-based
T4 sequence (whole entry): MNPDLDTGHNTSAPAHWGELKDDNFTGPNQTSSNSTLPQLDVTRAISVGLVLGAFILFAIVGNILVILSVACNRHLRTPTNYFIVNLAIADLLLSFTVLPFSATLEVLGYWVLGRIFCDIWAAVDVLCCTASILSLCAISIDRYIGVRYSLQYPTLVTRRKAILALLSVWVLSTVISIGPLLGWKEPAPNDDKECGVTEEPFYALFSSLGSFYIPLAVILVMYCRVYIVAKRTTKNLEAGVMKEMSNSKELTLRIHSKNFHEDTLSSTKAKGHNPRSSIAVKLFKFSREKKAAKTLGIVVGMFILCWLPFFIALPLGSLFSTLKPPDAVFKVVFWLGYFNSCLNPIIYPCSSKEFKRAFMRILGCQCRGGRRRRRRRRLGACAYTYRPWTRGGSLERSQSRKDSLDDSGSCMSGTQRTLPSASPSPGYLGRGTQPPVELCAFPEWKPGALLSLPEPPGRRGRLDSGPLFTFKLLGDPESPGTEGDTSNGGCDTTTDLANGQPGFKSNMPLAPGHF
How it was run: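 Rat spleen, isometric cumulative (–)-phenylephrine curves at 30-min intervals; first discarded, second taken as control. Antagonist was equilibrated 30 min before the next curve.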

Sequence of D(2) dopamine receptor (P61169 whole entry): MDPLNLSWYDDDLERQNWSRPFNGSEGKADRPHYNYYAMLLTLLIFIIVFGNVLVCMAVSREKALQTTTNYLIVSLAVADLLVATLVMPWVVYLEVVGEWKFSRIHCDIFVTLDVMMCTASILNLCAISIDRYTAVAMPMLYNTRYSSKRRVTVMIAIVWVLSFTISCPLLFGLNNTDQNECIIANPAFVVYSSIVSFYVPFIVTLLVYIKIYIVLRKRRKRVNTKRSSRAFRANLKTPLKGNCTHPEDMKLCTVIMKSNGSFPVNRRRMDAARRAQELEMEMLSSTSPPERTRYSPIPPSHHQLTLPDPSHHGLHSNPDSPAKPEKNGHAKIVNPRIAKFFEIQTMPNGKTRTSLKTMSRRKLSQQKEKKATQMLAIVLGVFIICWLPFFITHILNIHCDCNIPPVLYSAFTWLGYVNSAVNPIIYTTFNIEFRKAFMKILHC

In the case of `CCCN(CCC)C1CCc2cccc(O)c2C1` (stereo unspecified) [8-OH-DPAT], the Ki [1] is reported as greater than 1000 nM, the “Log Ki” value [2] is reported as less than -6 and the “Log Ki” value [3] is reported as -6.08. The “Log Ki” value (D(2) dopamine receptor) was less than -6.
Compound `NCCc1c[nH]c2ccc(C(N)=O)cc12` has a pD2 [4] of 8.45.
Work on `NCCc1c[nH]c2ccc(O)cc12` yielded a pD2 [4] of 7.3.
`COc1ccccc1N1CCN(CCN2C(=O)CC3(CCCC3)CC2=O)CC1` [BMY-7378] was tested, and the pD2 [5] was 9.27, the “Log Ki” value [2] was -6.31 and the “Log Ki” value [3] was -5.93. It also gave a Ki (D(2) dopamine receptor) of 49 nM and a pKb [6] of 7.55.
